One block for each molecule: values may come before it.
Experiments:
[1] = Selectivity index, ratio of IC50 for rat L6 cells over IC50 for intracellular Trypanosoma cruzi amastigotes; assay type: functional
[2] = Selectivity index, ratio of IC50 for human recombinant squalene synthase over IC50 for Trypanosoma cruzi squalene synthase
How it was run: (§1)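 T. cruzi enzyme was purified TcSQS24/36; human SQS was E. coli extract expressing pHSS16. Stopped with NaOH, squalene carrier added, TLC in toluene-ethyl acetate 9:1, squalene zone counted by scintillation. Index = human IC50 / T. cruzi IC50.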

Squalene synthase = molecular target: T1, Squalene synthase (Homo sapiens, UniProt P37268); assay: Inhibition of human recombinant squalene synthase
T1 sequence (P37268 whole entry): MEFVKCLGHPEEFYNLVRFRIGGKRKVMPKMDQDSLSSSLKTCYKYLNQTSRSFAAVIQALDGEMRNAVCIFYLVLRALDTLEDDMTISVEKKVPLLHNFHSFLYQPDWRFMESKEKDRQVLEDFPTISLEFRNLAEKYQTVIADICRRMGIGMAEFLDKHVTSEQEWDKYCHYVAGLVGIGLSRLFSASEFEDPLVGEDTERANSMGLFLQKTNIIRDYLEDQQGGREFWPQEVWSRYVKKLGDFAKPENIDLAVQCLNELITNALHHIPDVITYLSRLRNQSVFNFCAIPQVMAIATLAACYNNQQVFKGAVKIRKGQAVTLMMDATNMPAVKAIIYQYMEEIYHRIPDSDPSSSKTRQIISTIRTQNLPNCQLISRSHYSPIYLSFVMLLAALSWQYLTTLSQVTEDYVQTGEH
How it was run: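 The enzyme source was extracts of E. coli expressing truncated human SQS. Activity was measured as [3H]FPP-to-squalene conversion at 0.5 μM FPP and 0.25 mM NADPH in pH 7.4 MOPS-NaOH with MgCl2, CHAPS, Tween 80 and DTT, for 5 min at 37°C. Reactions were stopped with NaOH, squalene was separated by silica TLC (toluene-ethyl acetate 9:1) and counted by scintillation, and IC50 was curve-fitted.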

[3] = Inhibition of Trypanosoma cruzi recombinant squalene synthase
How it was run: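 The enzyme was purified His-tagged T. cruzi SQS expressed in E. coli, truncated by 24 N-terminal and 36 C-terminal residues. Activity was measured as [3H]FPP-to-[3H]squalene conversion in pH 7.4 MOPS-NaOH with 20 mM MgCl2, 5 mM CHAPS, 1% Tween 80, 10 mM DTT, 0.25 mM NADPH and 0.5 μM FPP, 5 min at 37°C. Reactions were stopped with NaOH, squalene was separated by silica TLC and counted by scintillation, and IC50 was curve-fitted.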

Trypanosoma cruzi [4] = assay: Antitrypanosomal activity against intracellular Trypanosoma cruzi amastigotes in rat L6 cells; assay type: functional, organism-based
How it was run: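 L6 rat myoblasts were seeded at 2,000 cells/well in RPMI 1640 with 10% FBS and 2 mM L-glutamine. After 24 h, 5,000 Tulahuen C2C4 trypomastigotes expressing lacZ were added with twofold serial drug dilutions. Plates were incubated 4 days at 37°C in 5% CO2. CPRG/Nonidet was then added, and colour was read at 540 nm after 2–4 h. IC50 came from the sigmoidal inhibition curve.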

L6 = assay: Growth inhibition of rat L6 cells; assay type: cell-based
Trypanosoma cruzi [5] = assay: Activity of Trypanosoma cruzi microsomal or mitochondrial squalene synthase
Homo sapiens = species on record: Homo sapiens; assay: Activity of human double-truncated squalene synthase; how it was run: as §1
Trypanosoma cruzi [6] = assay: Activity of Trypanosoma cruzi glycosomal squalene synthase
Trypanosoma cruzi [7] = assay: Activity of Trypanosoma cruzi truncated squalene synthase 24/36
How it was run: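 Purified N-His-tagged TcSQS24/36 (E. coli, IMAC then MonoQ) in 50 mM MOPS-NaOH pH 7.4, 20 mM MgCl2, 5 mM CHAPS, 1% Tween 80, 10 mM DTT, 0.025 mg/ml BSA. [3H]FPP to [3H]squalene, 5 min at 37°C. FPP Km: 1–20 μM FPP with 2 mM NADPH. NADPH Km: 5–400 μM NADPH with 20 μM FPP. Nonlinear hyperbolic fits.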

Saccharomyces cerevisiae = assay: Activity of Saccharomyces cerevisiae C-terminal truncated squalene synthase
Leishmania mexicana [8] = assay: Activity of Leishmania mexicana microsomal or mitochondrial squalene synthase
Leishmania mexicana [9] = assay: Activity of Leishmania mexicana glycosomal squalene synthase
[10] = substrate: CC(C)=CCC/C(C)=C/CC/C(C)=C/COP(=O)(O)OP(=O)(O)O; assay: (§2) Activity of human full length squalene synthase expressed in baculovirus
[11] = substrate: NC(=O)c1ccc[n+]([C@@H]2O[C@H](COP(=O)([O-])OP(=O)(O)OC[C@H]3O[C@@H](n4cnc5c(N)ncnc54)[C@H](OP(=O)(O)O)[C@@H]3O)[C@@H](O)[C@H]2O)c1; assay: as §2

- Ratio IC50 [2]: 140
- IC50 (Squalene synthase): 7000 nM
Molecule: CCOC(=O)c1ccc(C2=CN3CCC2CC3)cc1
- Ratio IC50 [1]: 17
- IC50 [3]: 50 nM

Molecule: CO[C@H]1CN(c2ccc(C#C[C@@]3(O)CN4CCC3CC4)c(Cc3ccccc3)n2)C[C@H]1O
- IC50 (Trypanosoma cruzi [4]): 8 nM
- Ratio IC50 [2]: 1.8
- IC50 (Squalene synthase): 1.5 nM
- IC50 [3]: 0.84 nM

- IC50 (Trypanosoma cruzi [4]): 3100 nM
- Ratio IC50 [2]: 0.3
- IC50 (Squalene synthase): 250 nM
Molecule: C(#Cc1ccc(OCc2ccccc2)cc1)C1=CN2CCC1CC2
- Ratio IC50 [1]: 15
- IC50 (L6): 47200 nM
- IC50 [3]: 830 nM

Molecule: O[C@]1(C#Cc2cccc(OCc3ccccc3)c2)CN2CCC1CC2
- Ratio IC50 [1]: 4.7
- IC50 (L6): 45000 nM
- IC50 (Trypanosoma cruzi [4]): 9600 nM
- Ratio IC50 [2]: > 13
- IC50 (Squalene synthase): > 20000 nM
- IC50 [3]: 1500 nM

Molecule: C1=C(Cc2ccc(-c3ccccc3)cc2)C2CCN1CC2
- Ratio IC50 [1]: 4.4
- IC50 (L6): 20500 nM
- IC50 (Trypanosoma cruzi [4]): 4700 nM
- Ratio IC50 [2]: > 27
- IC50 (Squalene synthase): > 20000 nM
- IC50 [3]: 730 nM

Molecule: COCCCOc1ccc(C#C[C@@]2(O)CN3CCC2CC3)c(Cc2ccccc2)n1
- IC50 (Trypanosoma cruzi [4]): 11 nM
- Ratio IC50 [2]: 1.7
- IC50 (Squalene synthase): 6 nM
- IC50 [3]: 3.52 nM

- Km (Trypanosoma cruzi [5]): 2.3 µM
- Vmax (Trypanosoma cruzi [5]): 1.18 nmol/min/mg
- Km (Homo sapiens): 2.8 µM
- Km (Trypanosoma cruzi [6]): 2.8 µM
- Vmax (Trypanosoma cruzi [6]): 0.97 nmol/min/mg
- Km (Trypanosoma cruzi [7]): 5.25 µM
- Vmax (Trypanosoma cruzi [7]): 1430 nmol/min/mg
- Km (Saccharomyces cerevisiae): 2.5 µM
- Km (Leishmania mexicana [8]): 2.8 µM
- Vmax (Leishmania mexicana [8]): 0.98 nmol/min/mg
- Km (Leishmania mexicana [9]): 3.2 µM
- Vmax (Leishmania mexicana [9]): 0.75 nmol/min/mg
Molecule: CC(C)=CCC/C(C)=C/CC/C(C)=C/COP(=O)(O)OP(=O)(O)O

- Km (Trypanosoma cruzi [5]): 33 µM
- Vmax (Trypanosoma cruzi [5]): 0.76 nmol/min/mg
- Km (Trypanosoma cruzi [6]): 40 µM
- Vmax (Trypanosoma cruzi [6]): 0.43 nmol/min/mg
- Km (Trypanosoma cruzi [7]): 23.3 µM
- Vmax (Trypanosoma cruzi [7]): 1850 nmol/min/mg
- Km (Saccharomyces cerevisiae): 530 µM
- Km (Leishmania mexicana [8]): 57 µM
- Vmax (Leishmania mexicana [8]): 0.84 nmol/min/mg
- Km (Leishmania mexicana [9]): 62 µM
- Vmax (Leishmania mexicana [9]): 0.58 nmol/min/mg
Molecule: NC(=O)c1ccc[n+]([C@@H]2O[C@H](COP(=O)([O-])OP(=O)(O)OC[C@H]3O[C@@H](n4cnc5c(N)ncnc54)[C@H](OP(=O)(O)O)[C@@H]3O)[C@@H](O)[C@H]2O)c1

B1: Squalene synthase (Homo sapiens), P37268 (protein)
chain: T1 sequence (P37268 whole entry)
- Km [10]: 2.3 µM
- Vmax [10]: 4800 nmol/min/mg
- Km [11]: 430 µM
- Vmax [11]: 3800 nmol/min/mg

Reference: ChEMBL document CHEMBL1145517, “Kinetic characterization of squalene synthase from Trypanosoma cruzi: selective inhibition by quinuclidine derivatives” (Antimicrob Agents Chemother, 2007)
